From PubChem
Tb MetRS inh = Trypanosoma brucei MetRS inhibition. purified T. brucei MetRS, ATP depletion, Kinase-Glo luminescence. inhibition, % at 11.9 µM. 360,000 compounds, 0.4% hits;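 active = inhibition above a per-plate cutoff of the control wells' mean inhibition plus 3 SD, cut at about 5.5% in these data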
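Dosing: 11.9 µM single point; system: parasite MetRS enzyme; technique: luminescence of leftover ATP; times: 15 min enzyme-compound preincubation, 2 h reaction, 10 min detection, 25 °C; replicates: each compound tested once; read-out basis: percent inhibition relative to median high and low control wells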
Rin1 Abl inh = inhibitors of human Rin1-Abl protein interaction; TR-FRET Rin1/Abl binding, biochemical; inhibition, % at 7.35 µM; 360,000 compounds, 0.4% hits; in the data active = inhibition above about 5%, passing the limit was not always enough
Target sequence (P00519 whole entry, looked up): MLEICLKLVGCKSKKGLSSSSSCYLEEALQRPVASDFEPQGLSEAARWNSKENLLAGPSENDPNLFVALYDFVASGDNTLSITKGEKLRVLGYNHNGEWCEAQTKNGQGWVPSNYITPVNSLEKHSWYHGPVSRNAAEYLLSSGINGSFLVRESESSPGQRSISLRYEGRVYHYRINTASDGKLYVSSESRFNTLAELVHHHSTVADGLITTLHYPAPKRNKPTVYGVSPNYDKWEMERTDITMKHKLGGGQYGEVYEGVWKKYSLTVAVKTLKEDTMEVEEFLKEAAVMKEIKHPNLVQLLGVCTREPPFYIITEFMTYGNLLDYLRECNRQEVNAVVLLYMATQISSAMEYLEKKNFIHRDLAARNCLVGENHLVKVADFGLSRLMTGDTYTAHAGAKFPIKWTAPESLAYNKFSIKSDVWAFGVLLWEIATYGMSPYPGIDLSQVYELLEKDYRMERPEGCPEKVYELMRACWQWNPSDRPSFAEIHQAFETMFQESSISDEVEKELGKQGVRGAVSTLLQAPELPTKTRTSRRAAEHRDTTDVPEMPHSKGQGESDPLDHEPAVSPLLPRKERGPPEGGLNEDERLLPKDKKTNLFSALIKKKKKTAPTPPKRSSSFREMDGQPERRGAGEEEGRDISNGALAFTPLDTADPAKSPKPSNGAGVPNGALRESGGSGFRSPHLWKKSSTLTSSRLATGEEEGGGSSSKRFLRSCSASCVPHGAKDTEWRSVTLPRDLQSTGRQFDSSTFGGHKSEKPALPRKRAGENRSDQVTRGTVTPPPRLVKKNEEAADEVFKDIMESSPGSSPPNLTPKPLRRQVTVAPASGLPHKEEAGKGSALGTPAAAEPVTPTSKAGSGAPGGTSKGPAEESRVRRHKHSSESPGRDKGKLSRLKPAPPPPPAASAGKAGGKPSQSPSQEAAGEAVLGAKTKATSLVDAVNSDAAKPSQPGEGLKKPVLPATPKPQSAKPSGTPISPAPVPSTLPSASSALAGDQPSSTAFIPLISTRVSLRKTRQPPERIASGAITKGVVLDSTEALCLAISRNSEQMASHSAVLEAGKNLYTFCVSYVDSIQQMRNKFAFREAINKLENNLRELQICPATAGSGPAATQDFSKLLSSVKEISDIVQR
Target sequence (Q13671 whole entry, looked up): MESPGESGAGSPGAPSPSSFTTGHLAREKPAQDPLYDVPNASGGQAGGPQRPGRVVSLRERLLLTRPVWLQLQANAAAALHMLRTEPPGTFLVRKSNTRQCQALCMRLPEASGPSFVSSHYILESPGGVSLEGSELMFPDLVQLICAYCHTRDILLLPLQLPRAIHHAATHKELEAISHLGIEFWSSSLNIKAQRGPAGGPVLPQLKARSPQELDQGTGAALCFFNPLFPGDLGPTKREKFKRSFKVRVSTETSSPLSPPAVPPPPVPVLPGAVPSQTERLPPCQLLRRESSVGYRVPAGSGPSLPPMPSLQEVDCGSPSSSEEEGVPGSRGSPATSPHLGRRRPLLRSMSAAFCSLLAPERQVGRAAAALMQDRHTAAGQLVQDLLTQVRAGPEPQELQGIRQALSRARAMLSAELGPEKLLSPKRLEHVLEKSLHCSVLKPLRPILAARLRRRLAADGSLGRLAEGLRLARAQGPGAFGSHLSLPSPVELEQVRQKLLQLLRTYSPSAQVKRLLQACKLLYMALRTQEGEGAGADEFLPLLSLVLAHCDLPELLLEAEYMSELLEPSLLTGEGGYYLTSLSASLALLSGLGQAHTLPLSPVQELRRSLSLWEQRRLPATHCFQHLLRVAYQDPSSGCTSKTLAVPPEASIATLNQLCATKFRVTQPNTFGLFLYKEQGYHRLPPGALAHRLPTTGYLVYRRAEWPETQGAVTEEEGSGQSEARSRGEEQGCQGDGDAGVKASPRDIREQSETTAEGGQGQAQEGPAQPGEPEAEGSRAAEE
SKN-1 inh = blocks SKN-1 activity in C. elegans; 360,000 compounds, 0.49% hits; AID 624304; inhibition, % at 21.8 µM; C. elegans VP596 Pgst-4::GFP/RFP ratio, acrylamide-induced, 24 h;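 active = interference check ratio from 0.5 to 1.5 plus GFP to RFP signal ratio inhibition reaching or exceeding a fixed threshold, cut at about 30% in these data, passing the limit was not always enough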
Arrestin-AP2 inh = blocks beta-arrestin peptide binding to AP2 adaptin | inhibition, % at 10 µM | FITC-arrestin peptide / GST-AP2 beads, flow cytometry; AP2 beta2 appendage carries R879A mutation | 340,000 compounds, 0.31% hits;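 active = inhibition above a set limit, near 3 SD of compounds lacking own fluorescence, cut at about 54% in these data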
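system = GST-tagged AP2 beta2-adaptin appendage (R879A) on 4 µm glutathione beads | reagent = FITC-labelled arrestin peptide probe, 50 nM final | schedule = compound with beads 12 min RT, then probe 1 h RT | signal = HyperCyt-sampled flow cytometry, FL1 channel, ex 488/em 535 nm | read-out = percent response from loss of bead-bound FITC fluorescence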
MT1-MMP act inh = blocks activation of human MT1-MMP; P50281; HT1080 RFP-PRO-GFP cells, GFP/RFP ratio fluorescence, overnight; percent of plate control window, DMSO zero; GFP/RFP ratio change, % at 20 µM; 360,000 compounds, 0.061% hits; AID 651647;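 active = GFP/RFP ratio change of at least 30% with cell ATP level not reduced by more than half and red fluorescence within 50% of control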
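Assay system: HT1080 cells carrying an RFP-PRO-GFP reporter | Dosing: Single dose of 20 µM compound, 1% DMSO final | Incubation: Cells overnight before dosing, compound overnight, 37 °C, 5% CO2 | Evaluation: GFP/RFP fluorescence ratio | Control set: DMSO and RFP-L50D-GFP cell wells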
Tb MetRS conf = Trypanosoma brucei MetRS inhibition confirmed. AID 624412. inhibition, % at 11.9 µM. T. brucei MetRS enzyme, luminescence (ATP depletion). 1,400 compounds, 93% hits. shares compounds with Tb MetRS inh; in the data active = inhibition above about 7%
Jurkat tox = counter-screen for T. brucei MetRS inhibitors: Jurkat cell cytotoxicity; Jurkat cells viability, ATP luminescence; 1,400 compounds, 12% hits; shares compounds with Tb MetRS inh; inhibition, % at 8.3 µM; in the data active = inhibition above about 15%
Tb MetRS inh FP = orthogonal test for Trypanosoma brucei MetRS inhibitors | 1,400 compounds, 44% hits | purified T. brucei MetRS, fluorescence polarization | inhibition, % at 11.9 µM | shares compounds with Tb MetRS inh; in the data active = inhibition above about 17%
Of the large screens only hits and unclear results are named; the others gave an inactive call (follow-up assays come after a bar, where shown). In the library only some 1.6% were active in any assay of this set; here they are far more common.

O=C(NCCc1ccc(Cl)cc1)Nc1ccc(F)cc1	Tb MetRS inh 18 | Tb MetRS conf 30 | Jurkat tox inactive | Tb MetRS inh FP inactive
Cc1cc2c(c(=O)n1CC1CCCO1)C(c1ccc3c(c1)OCO3)C(C#N)=C(N)O2 (stereo not given)	Tb MetRS inh 60 | Tb MetRS conf 75 | Jurkat tox inactive | Tb MetRS inh FP 49
CC(=O)c1cccc(NC(=O)C(C)OC(=O)CNC(=O)c2ccc(C)s2)c1 (stereo not given)	Tb MetRS inh 14 | Tb MetRS conf 29 | Jurkat tox inactive | Tb MetRS inh FP inactive
CCCC(=O)N1CCN(c2ccc(NC(=O)c3cc4ccccc4o3)cc2Cl)CC1	none
COc1ccc(/C=N/n2c(=O)[nH]c3c([nH]c4ccc(Br)cc43)c2=O)cc1CN1CCOCC1	Tb MetRS inh 6.2, SKN-1 inh 37 | Tb MetRS conf 14 | Jurkat tox inactive | Tb MetRS inh FP inactive
Cc1cc(C)n(CCC(=O)N/N=C/c2c(O)ccc3ccccc23)n1	Tb MetRS inh 6.5 | Tb MetRS conf 13.9 | Jurkat tox 86.8 | Tb MetRS inh FP inactive
CCOc1cc(/C=C2\SC(=S)N(NS(=O)(=O)c3ccccc3)C2=O)ccc1O	Tb MetRS inh 9.0 | Tb MetRS conf 19 | Jurkat tox inactive | Tb MetRS inh FP 24
CCOC(=O)CC(=O)NC(C)(C)CCCCC(C)(C)NC(=O)CC(=O)OCC	Tb MetRS inh 6.9 | Tb MetRS conf inactive | Jurkat tox inactive | Tb MetRS inh FP inactive
COc1ccccc1NC(=O)c1ccc(-n2ccnc2)c([N+](=O)[O-])c1	Tb MetRS inh 8.8 | Tb MetRS conf 26.7 | Jurkat tox inactive | Tb MetRS inh FP 22.4
CC(=O)Oc1ccc2c(=O)c(/C=N/c3cc(=O)[nH]c(=S)[nH]3)coc2c1	Tb MetRS inh 8.0 | Tb MetRS conf 13.4 | Jurkat tox inactive | Tb MetRS inh FP inactive
Cc1ccc(S(=O)(=O)NCc2ccc3[nH]c(C)cc3c2)cc1	none
O=C(NCCN1CCOCC1)C(=O)NCC1OCCN1S(=O)(=O)c1ccc(Cl)cc1 (stereo not given)	none (no result: Arrestin-AP2 inh)
C[C@H](CO)N1C[C@H](C)[C@@H](CN(C)S(=O)(=O)c2ccc3c(c2)OCCCO3)OCc2cn(nn2)CCCC1=O	none (no result: Arrestin-AP2 inh)
COc1ccc(S(=O)(=O)NCc2cccnc2)cc1NC(=O)c1ccccc1C	none
O=C(Nc1cc(S(=O)(=O)N2CCCCCC2)ccc1OCC(F)(F)F)c1ccc(=O)[nH]c1	none
NC(=O)c1ccsc1NC(=O)C1CCCN1S(=O)(=O)c1ccc(Cl)cc1 (stereo not given)	none
Cc1ccc2cc(CNC[C@H]3O[C@@H](n4cc(C)c(=O)[nH]c4=O)C[C@@H]3O)c(N3CCOCC3)nc2c1	none (no result: Arrestin-AP2 inh)
COc1cccc(Cn2c(C(C)n3c(C)nc4ccccc43)nc3ccccc32)c1 (stereo not given)	none (no result: Rin1 Abl inh, Arrestin-AP2 inh)
CC(C)Nc1ccc(Nc2ccnc3cc4ccccc4cc23)cc1	Tb MetRS inh 85.2 | Tb MetRS conf 88.3 | Jurkat tox 79.6 | Tb MetRS inh FP 89.7
S=C(NCCSCc1ccc(Cl)cc1)Nc1ccccc1	Tb MetRS inh 30.1 | Tb MetRS conf 50.9 | Jurkat tox inactive | Tb MetRS inh FP 49.5
COc1ccc(-c2csc(-c3ccc(O)cc3)n2)cc1	none
CC(C)C[C@@H]1CN(CCCC[C@H]2CNC(=O)C(=O)N2CCC2CCCCC2)C(=O)C(=O)N1CCc1ccc(O)cc1	none (no result: Rin1 Abl inh, Arrestin-AP2 inh)
Cc1cc(SCC(=O)N/N=C/c2ccc(O)cc2O)c(C)cc1Br	Tb MetRS inh 52 | Tb MetRS conf 92 | Jurkat tox 41 | Tb MetRS inh FP 75
Nc1cc(Br)cc2c1[nH]c(=O)c1ccccc12	none (no result: Arrestin-AP2 inh)
CCCN1CN(Cc2ccco2)c2nc3ccccc3n2C1	Tb MetRS inh 20 | Tb MetRS conf 17 | Jurkat tox inactive | Tb MetRS inh FP inactive
CN(C)c1ccc(CC(=O)N2CCCC(c3cc(C(=O)Nc4ccc(F)c(Cl)c4)no3)C2)cc1 (stereo not given)	none (no result: Arrestin-AP2 inh)
O=C(c1ccccc1)N(CCCl)C(=O)N(CCCl)C(=O)c1ccccc1	none (no result: Arrestin-AP2 inh)
C[C@H]1C=C(C(=O)NCc2nc3ccccc3[nH]2)O[C@@H](OCCCCO)C1	Tb MetRS inh 14.0 | Tb MetRS conf 54.1 | Jurkat tox inactive | Tb MetRS inh FP 27.1
